Experimental data gathered from unrelated publications.
Compare with care: the assays were run in different laboratories. pEC50, pIC50, pKi: −log10 of the molar value.
OPRK1: Kappa-type opioid receptor (OPRK1, Homo sapiens, UniProt P41145)
CNR1: Cannabinoid receptor 1 (CNR1, Homo sapiens, UniProt P21554)
PFF0160c: Dihydroorotate dehydrogenase (quinone), mitochondrial (PFF0160c, Plasmodium falciparum, UniProt Q08210)

Structure (SMILES) | target | effect on | action | method | setting | quantity | value
O=C(N[C@H]1CC[C@@]2(O)[C@H]3Cc4ccc(O)c5c4[C@@]2(CCN3CC2CC2)[C@H]1O5)c1ccc(C(F)(F)F)s1 | OPRK1 | ligand displacement |  | radioligand | cell membranes | pKi | 8.61
CCCCCc1cc(O)c2c(c1)OC(C)(C)c1ccc(C)cc1-2 | CNR1 | cell-free assay |  |  |  | pKi | 6.55
CCn1cc(C2CC2)c2c(Cc3ccc(C(F)(F)F)c(F)c3)n(C)nc2c1=O | PFF0160c | enzyme activity | inhibitor |  |  | pIC50 | 7.90
NS(=O)(=O)c1ccc(C(=O)N[C@H]2CC[C@@]3(O)[C@H]4Cc5ccc(O)c6c5[C@@]3(CCN4CC3CC3)[C@H]2O6)s1 | OPRK1 | ligand displacement |  | radioligand | cell membranes | pKi | 8.41
Cn1nc2c(=O)n(C3CC3)cnc2c1[C@@](O)(c1cnc(C(F)(F)F)c(Cl)c1)C(F)(F)F | PFF0160c | enzyme activity | inhibitor |  |  | pIC50 | 5.30
CNC(=O)c1ccc(-c2cnn3ccc(C(=O)N(C)c4ccc(Cl)c(C(=O)O)c4)cc23)cc1 | Serine/threonine-protein kinase WNK1 (WNK1, Homo sapiens, UniProt Q9H4A3) | enzyme activity | inhibitor |  |  | pIC50 | < 4.52
CCCCCn1c(O)c(N=NC(=O)c2ccccc2)c2ccccc21 | CNR1 | β-arrestin recruitment | agonist |  |  | pEC50 | 6.11
O=C(N[C@H]1CC[C@@]2(O)[C@H]3Cc4ccc(O)c5c4[C@@]2(CCN3CC2CC2)[C@H]1O5)c1ccc(F)s1 | OPRK1 | ligand displacement |  | radioligand | cell membranes | pKi | 8.66
O=C(N=Nc1c(O)n(CCCCCF)c2ccccc12)c1ccccc1 | CNR1 | ligand displacement |  | radioligand | cell membranes | pKi | 5.65
Cc1ccc(C(=O)N[C@H]2CC[C@@]3(O)[C@H]4Cc5ccc(O)c6c5[C@@]3(CCN4CC3CC3)[C@H]2O6)s1 | OPRK1 | ligand displacement |  | radioligand | cell membranes | pKi | 8.78
CCNC(=O)c1nn(C)c(Cc2ccc(C(F)(F)F)nc2)c1C | PFF0160c | enzyme activity | inhibitor |  |  | pIC50 | 5.28
Brc1ccc2c(c1)C(c1ccccn1)=NCc1c(-c3cnco3)ncn1-2 | OPRK1 | ligand displacement |  | radioligand |  | pKi | 5.68
COC(=O)[C@@H](NC(=O)c1nn(Cc2ccc(F)cc2)c2ccccc12)C(C)C | CNR1 | β-arrestin recruitment | agonist |  |  | pEC50 | 7.70
CC(=O)Nc1ccc(C(=O)N[C@H]2CC[C@@]3(O)[C@H]4Cc5ccc(O)c6c5[C@@]3(CCN4CC3CC3)[C@H]2O6)s1 | OPRK1 | ligand displacement |  | radioligand | cell membranes | pKi | 8.30
CCn1ccc2c(Cc3ccc(C(F)(F)F)nc3)n(C)nc2c1=O | PFF0160c | enzyme activity | inhibitor |  |  | pIC50 | 5.80
